Measurements published in ChEMBL document CHEMBL2086288, “Synthesis, antimicrobial and cytotoxicity study of 1,3-disubstituted-1H-naphtho[1,2-e][1,3]oxazines” (2012).

Key:
MCF7 [1] = assay: Growth inhibition of human MCF7 cells at 1 uM after 48 hrs by MTT assay; format: functional; details: MCF7, 48 h, read-out: GI
Method in brief: (§1)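 Cells from ECACC are kept in RPMI-1640 with 10% FCS and 1% penicillin at 37 °C in 5% CO2. They are seeded at 3×10^3 cells/well and dosed after 24 h from filter-sterilized DMSO stocks, then treated for 48 h. MTT (2.5 mg/mL in PBS) is added, formazan is dissolved in DMSO, and A570 is read. Viability is given as % of untreated.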

PC-3 [2] = assay: Growth inhibition of human PC3 cells at 1 uM after 48 hrs by MTT assay; format: functional; details: PC-3, 48 h, read-out: GI; method in brief: as §1
A549 [3] = assay: Growth inhibition of human A549 cells at 1 uM after 48 hrs by MTT assay; format: functional; details: A549, 48 h, read-out: GI; method in brief: as §1
HCT-116 [4] = assay: Growth inhibition of human HCT116 cells at 20 uM after 48 hrs by MTT assay; format: functional; details: HCT-116, 48 h, read-out: GI
Method in brief: (§2)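 Cells from ECACC, grown in RPMI-1640 with 10% FCS and 1% penicillin, 37 °C, 5% CO2. Seeded at 3×10^3 cells/well in 100 µL medium. Compounds added 24 h later from filter-sterilized DMSO stocks. MTT (2.5 mg/mL in PBS, 20 µL) added, then at least 4 h incubation. Formazan dissolved in DMSO after 48 h treatment, absorbance read at 570 nm. Results given as % viable cells versus untreated.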

A549 [5] = assay: Growth inhibition of human A549 cells at 20 uM after 48 hrs by MTT assay; format: functional; details: A549, 48 h, read-out: GI; method in brief: as §2
MCF7 [6] = assay: Growth inhibition of human MCF7 cells at 50 uM after 48 hrs by MTT assay; format: functional; details: MCF7, 48 h, read-out: GI; method in brief: as §1
Candida albicans = assay: Antifungal activity against Candida albicans MTCC 227 after 48 hrs by tube dilution method; format: functional
MCF7 [7] = assay: Growth inhibition of human MCF7 cells after 48 hrs by MTT assay; format: functional, cell-based; method in brief: as §1
Escherichia coli = assay: Antibacterial activity against Escherichia coli MTCC 1652 after 24 hrs by tube dilution method; format: functional
A549 [8] = assay: Growth inhibition of human A549 cells at 10 uM after 48 hrs by MTT assay; format: functional; details: A549, 48 h, read-out: GI; method in brief: as §1
Aspergillus niger = assay: Antifungal activity against Aspergillus niger MTCC 8184 after 7 days by tube dilution method; format: functional
Method in brief: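 Tube (serial) dilution MIC in Sabouraud dextrose broth I.P., 25 °C for 7 days. Results are recorded as MIC and reported as pMIC in mM.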

MCF7 [9] = assay: Growth inhibition of human MCF7 cells at 10 uM after 48 hrs by MTT assay; format: functional; details: MCF7, 48 h, read-out: GI; method in brief: as §1
A549 [10] = assay: Growth inhibition of human A549 cells at 50 uM after 48 hrs by MTT assay; format: functional; details: A549, 48 h, read-out: GI; method in brief: as §1
HCT-116 [11] = assay: Growth inhibition of human HCT116 cells after 48 hrs by MTT assay; format: functional, cell-based; method in brief: as §1
PC-3 [12] = assay: Growth inhibition of human PC3 cells at 50 uM after 48 hrs by MTT assay; format: functional; details: PC-3, 48 h, read-out: GI; method in brief: as §1
PC-3 [13] = assay: Growth inhibition of human PC3 cells at 10 uM after 48 hrs by MTT assay; format: functional; details: PC-3, 48 h, read-out: GI; method in brief: as §1
A549 [14] = assay: Growth inhibition of human A549 cells after 48 hrs by MTT assay; format: functional, cell-based; method in brief: as §1
Staphylococcus aureus = assay: Antibacterial activity against Staphylococcus aureus MTCC 2901 after 24 hrs by tube dilution method; format: functional
Bacillus subtilis = assay: Antibacterial activity against Bacillus subtilis MTCC 2063 after 24 hrs by tube dilution method; format: functional
HCT-116 [15] = assay: Growth inhibition of human HCT116 cells at 10 uM after 48 hrs by MTT assay; format: functional; details: HCT-116, 48 h, read-out: GI; method in brief: as §1
HCT-116 [16] = assay: Growth inhibition of human HCT116 cells at 50 uM after 48 hrs by MTT assay; format: functional; details: HCT-116, 48 h, read-out: GI; method in brief: as §1

CO[C@@]12[C@H](COC(N)=O)C3=C(C(=O)C(C)=C(N)C3=O)N1C[C@@H]1N[C@@H]12 [MITOMYCIN]
inhibition of growth at 1 µM (MCF7 [1]): 82% | inhibition of growth at 1 µM (PC-3 [2]): 70% | inhibition of growth at 1 µM (A549 [3]): 70%

O=c1[nH]cc(F)c(=O)[nH]1 [FLUOROURACIL]
inhibition of growth at 20 µM (HCT-116 [4]): 78% | inhibition of growth at 20 µM (A549 [5]): 79%

Fc1ccc(C2=NC(c3ccc(F)cc3)c3c(ccc4ccccc34)O2)cc1 (stereo unspecified)
inhibition of growth at 50 µM (MCF7 [6]): 50% | -logMIC (Candida albicans): 1.77 | growth inhibition (GI) (MCF7 [7]): Dose-dependent effect | -logMIC (Escherichia coli): 1.47 | inhibition of growth at 10 µM (A549 [8]): 20% | -logMIC (Aspergillus niger): 1.47 | inhibition of growth at 10 µM (MCF7 [9]): 36% | inhibition of growth at 50 µM (A549 [10]): 50% | growth inhibition (GI) (HCT-116 [11]): Dose-dependent effect | inhibition of growth at 50 µM (PC-3 [12]): 29% | inhibition of growth at 10 µM (PC-3 [13]): 22% | growth inhibition (GI) (A549 [14]): Dose-dependent effect | -logMIC (Staphylococcus aureus): 2.07 | -logMIC (Bacillus subtilis): 1.77 | inhibition of growth at 10 µM (HCT-116 [15]): 5% | inhibition of growth at 50 µM (HCT-116 [16]): 51%
